From ChEMBL document CHEMBL4368884, “Structure-activity relationship of the cinnamamide family of antibiotic potentiators for methicillin-resistant Staphylococcus aureus (MRSA)” (Medchemcomm, 2018)

Legend:
Staphylococcus aureus [1] = assay: Potentiation of oxacillin-induced antibacterial activity against Staphylococcus aureus MRSA252 assessed as oxacillin MIC at 20 uM (reference value: 256 ug/ml); type: functional
Staphylococcus aureus [2] = assay: Growth inhibition of Staphylococcus aureus MRSA252; type: organism-based; settings: in vitro
Outline: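 Compound alone was two-fold serially diluted in cation-adjusted Mueller-Hinton II broth containing 2.4% DMSO. Bacteria were inoculated at 5 × 10⁵ CFU mL⁻¹ and incubated at 36 °C for 16–20 h. The MIC was read in triplicate.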

Staphylococcus aureus [3] = assay: Potentiation of oxacillin-induced antibacterial activity against methicillin/oxacillin/tetracycline-resistant Staphylococcus aureus NRS100 assessed as oxacillin MIC at 20 uM; type: functional
Outline: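 Oxacillin MIC measured with the synthetic potentiator held at a fixed 20 μM. Two-fold serial dilution in cation-adjusted Mueller-Hinton II broth containing 2.4% DMSO. Inoculum 5 × 10⁵ CFU mL⁻¹, incubated at 36 °C for 16–20 h. Run in triplicate.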

Staphylococcus aureus [4] = assay: Potentiation of oxacillin-induced antibacterial activity against Staphylococcus aureus NRS386 assessed as oxacillin MIC at 20 uM; type: functional; settings: USA700 NRS386
Staphylococcus aureus [5] = assay: Potentiation of oxacillin-induced antibacterial activity against Staphylococcus aureus NRS70 assessed as oxacillin MIC at 20 uM; type: functional
Staphylococcus aureus [6] = assay: Potentiation of oxacillin-induced antibacterial activity against Staphylococcus aureus MRSA252 assessed as fold reduction in oxacillin MIC at 20 uM relative to oxacillin alone; type: functional

| SMILES | MIC (Staphylococcus aureus [1]) [µg/mL] | growth inhibition (GI) (Staphylococcus aureus [2]) | MIC (Staphylococcus aureus [3]) [µg/mL] | MIC (Staphylococcus aureus [4]) [µg/mL] | MIC (Staphylococcus aureus [5]) [µg/mL] | fold change (FC) (Staphylococcus aureus [6]) |
| --- | --- | --- | --- | --- | --- | --- |
| COc1ccc(S(=O)(=O)N(CCO)c2ccccc2CN(C/C=C/c2ccc(Cl)cc2)CC(C)C)cc1 | 128 | Non-Toxic |  |  |  |  |
| C=CCN(C)Cc1ccccc1N(CCO)S(=O)(=O)c1ccc(Cl)cc1 | ≥ 256 | Non-Toxic |  |  |  |  |
| Cc1ccc(S(=O)(=O)N(CCO)c2ccccc2CN(C(=O)/C=C/c2ccc(C(F)(F)F)cc2)C2CC2)cc1 | ≥ 256 | Non-Toxic |  |  |  |  |
| Cc1ccc(S(=O)(=O)N(CCO)c2ccccc2CN(C)C(=O)CCc2ccc(Cl)cc2)cc1 | ≥ 256 | Non-Toxic |  |  |  |  |
| CN(Cc1ccccc1N(CCO)S(=O)(=O)c1ccc(OC(F)(F)F)cc1)C(=O)/C=C/c1ccc(C(F)(F)F)cc1 | 32 | Non-Toxic |  |  |  |  |
| CN(C/C=C/c1ccc(Cl)cc1)Cc1ccccc1N(CCO)S(=O)(=O)c1ccc(Cl)cc1 | 16 | Non-Toxic |  |  |  |  |
| Cc1ccc(S(=O)(=O)N(CCO)c2ccccc2CN(C)C(=O)/C=C/c2ccc(F)cc2)cc1 | ≥ 256 | Non-Toxic |  |  |  |  |
| CN(C/C=C/c1ccc(Cl)cc1)Cc1ccccc1N(CCO)S(=O)(=O)Cc1ccccc1 | ≥ 256 | Non-Toxic |  |  |  |  |
| Cc1ccc(S(=O)(=O)N(CCO)c2ccccc2CN(C)C(=O)c2ccc3cc(Br)ccc3c2)cc1 | ≥ 256 | Non-Toxic |  |  |  |  |
| CN(Cc1ccccc1N(CCO)S(=O)(=O)c1ccc2c(c1)OCCO2)C(=O)/C=C/c1ccc(C(F)(F)F)cc1 | 64 | Non-Toxic |  |  |  |  |
| Cc1ccc(S(=O)(=O)N(CCO)c2ccccc2CN(C)C(=O)/C=C/c2ccc(Cl)cc2)cc1 | 2 | Non-Toxic | 2 | 4 | 8 | 128 |
| Cc1ccc(S(=O)(=O)N(CCO)c2ccccc2CN(C)C(=O)COc2ccc(Cl)cc2)cc1 | ≥ 256 | Non-Toxic |  |  |  |  |
| Cc1ccc(S(=O)(=O)N(CCO)c2ccccc2CN(C)C(=O)/C=C/c2ccc(Cl)c(Cl)c2)cc1 | 16 | Non-Toxic |  |  |  |  |
| CN(Cc1ccccc1N(CCO)S(=O)(=O)c1ccc(F)cc1)C(=O)/C=C/c1ccc(Cl)cc1 | 4 | Non-Toxic | 1 | 1 | 8 | 64 |
| CN(Cc1ccccc1N(CCO)S(=O)(=O)c1ccc(F)cc1)C(=O)/C=C/c1ccc(C(F)(F)F)cc1 | 2 | Non-Toxic | 2 | 8 | 16 | 128 |
| CN(Cc1ccccc1N(CCO)S(=O)(=O)c1cccs1)C(=O)/C=C/c1ccc(Cl)cc1 | 256 | Non-Toxic |  |  |  |  |
| Cc1ccc(S(=O)(=O)N(CCO)c2ccccc2CN(C)C(=O)/C=C/c2ccc(-c3ccc(Cl)cc3)o2)cc1 | ≥ 256 | Non-Toxic |  |  |  |  |
| CCN(Cc1ccccc1N(CCO)S(=O)(=O)c1ccc(C)cc1)C(=O)/C=C/c1ccc(C(F)(F)F)cc1 | ≥ 256 | Non-Toxic |  |  |  |  |
| Cc1ccc(S(=O)(=O)N(CCO)c2ccccc2C(=O)N(C)C/C=C/c2ccc(Cl)cc2)cc1 | ≥ 256 | Non-Toxic |  |  |  |  |
| Cc1ccc(S(=O)(=O)N(CCO)c2ccccc2CN(C)C(=O)/C=C/c2cccnc2)cc1 | ≥ 256 | Non-Toxic |  |  |  |  |
| Cc1ccc(S(=O)(=O)N(CCO)c2cccc(CN(C)C(=O)/C=C/c3ccc(C(F)(F)F)cc3)c2)cc1 | ≥ 256 | Non-Toxic |  |  |  |  |
| Cc1ccc(S(=O)(=O)N(CCO)c2ccccc2CN(C)C(=O)/C=C/c2ccc(C(F)(F)F)cc2)cc1F | 4 | Non-Toxic | 2 | 8 | 16 | 64 |
| Cc1ccc(/C=C/C(=O)N(C)Cc2ccccc2N(CCO)S(=O)(=O)c2ccc(C)cc2)cc1 | 64 | Non-Toxic |  |  |  |  |
| CN(Cc1ccccc1N(CCO)S(=O)(=O)c1ccccc1)C(=O)/C=C/c1ccc(C(F)(F)F)cc1 | 4 | Non-Toxic | 2 | 2 | 16 | 64 |
| Cc1ccc(S(=O)(=O)N(CCO)c2ccccc2CNC(=O)/C=C/c2ccc(C(F)(F)F)cc2)cc1 | ≥ 256 | Non-Toxic |  |  |  |  |
| C=CCN(C)Cc1ccccc1N(CCO)S(=O)(=O)c1ccc(C)cc1 | ≥ 256 | Non-Toxic |  |  |  |  |
